Data taken from ChEMBL document CHEMBL1148652, “Design of potent, orally available antagonists of the transient receptor potential vanilloid 1. Structure-activity relationships of 2-piperazin-1-yl-1H-benzimidazoles” (J Med Chem, 2006).
Calls of active or inactive are those of the source. No cut-off for these calls is given here.

What was measured:
[1] = target: Transient receptor potential cation channel subfamily V member 1 (Rattus norvegicus) (UniProt O35433); assay: Antinociceptive activity in po dosed Sprague-Dawley rat assessed as ability to block capsaicin-induced paw flinching; assay type: functional, organism-based
In short: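 Rats dosed orally, then challenged with intraplantar capsaicin (0.5 µg/[…] per paw) to provoke flinching. Eight animals per group; ED50 taken from dose-response.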

[2] = target: Transient receptor potential cation channel subfamily V member 1 (Rattus norvegicus) (UniProt O35433); assay: Antinociceptive activity in Sprague-Dawley rat assessed as reversal of CFA-induced thermal hyperalgesia; assay type: functional
In short: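 Thermal hyperalgesia induced in rats by complete Freund's adjuvant; reversal assessed after oral dosing at 30 mg/kg.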

[3] = target: T1, Transient receptor potential cation channel subfamily V member 1 (Rattus norvegicus, UniProt O35433); assay: Antagonist activity against capsaicin-induced 45calcium ion uptake in CHO cells expressing rat TRPV1; assay type: functional, cell-based
In short: (§1)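 CHO cells recombinantly expressing rat TRPV1; inhibition of 45Ca2+ uptake triggered by capsaicin or by acid, pH 5. Functional IC50 in nM, averaged over at least two independent experiments, each with three replicates per concentration.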

[4] = target: T1, Transient receptor potential cation channel subfamily V member 1; assay: Antagonist activity against acid-induced 45calcium ion uptake in CHO cells expressing rat TRPV1 at pH5; assay type: functional, cell-based; in short: as §1
[5] = Clearance in Sprague-Dawley rat at 1 mg/kg, iv; assay type: ADME, organism-based; set-up: dose 1 mg/kg, route intravenous; settings: in vivo
[6] = Volume of distribution in Sprague-Dawley rat at 1 mg/kg, iv; assay type: ADME, organism-based; set-up: dose 1 mg/kg, route intravenous; settings: in vivo, read-out: Vdss
[7] = Elimination half life in Sprague-Dawley rat at 1 mg/kg, iv; assay type: ADME, organism-based; set-up: dose 1 mg/kg, route intravenous; settings: in vivo
[8] = Tmax in Sprague-Dawley rat at 5 mg/kg, po; assay type: ADME, organism-based; set-up: dose 5 mg/kg, route oral; settings: in vivo
[9] = Cmax in Sprague-Dawley rat at 5 mg/kg, po; assay type: ADME, organism-based; set-up: dose 5 mg/kg, route oral; settings: in vivo
[10] = Oral bioavailability in Sprague-Dawley rat; assay type: ADME, organism-based; settings: in vivo

Sequence of Transient receptor potential cation channel subfamily V member 1 (Rattus norvegicus) (O35433 whole entry): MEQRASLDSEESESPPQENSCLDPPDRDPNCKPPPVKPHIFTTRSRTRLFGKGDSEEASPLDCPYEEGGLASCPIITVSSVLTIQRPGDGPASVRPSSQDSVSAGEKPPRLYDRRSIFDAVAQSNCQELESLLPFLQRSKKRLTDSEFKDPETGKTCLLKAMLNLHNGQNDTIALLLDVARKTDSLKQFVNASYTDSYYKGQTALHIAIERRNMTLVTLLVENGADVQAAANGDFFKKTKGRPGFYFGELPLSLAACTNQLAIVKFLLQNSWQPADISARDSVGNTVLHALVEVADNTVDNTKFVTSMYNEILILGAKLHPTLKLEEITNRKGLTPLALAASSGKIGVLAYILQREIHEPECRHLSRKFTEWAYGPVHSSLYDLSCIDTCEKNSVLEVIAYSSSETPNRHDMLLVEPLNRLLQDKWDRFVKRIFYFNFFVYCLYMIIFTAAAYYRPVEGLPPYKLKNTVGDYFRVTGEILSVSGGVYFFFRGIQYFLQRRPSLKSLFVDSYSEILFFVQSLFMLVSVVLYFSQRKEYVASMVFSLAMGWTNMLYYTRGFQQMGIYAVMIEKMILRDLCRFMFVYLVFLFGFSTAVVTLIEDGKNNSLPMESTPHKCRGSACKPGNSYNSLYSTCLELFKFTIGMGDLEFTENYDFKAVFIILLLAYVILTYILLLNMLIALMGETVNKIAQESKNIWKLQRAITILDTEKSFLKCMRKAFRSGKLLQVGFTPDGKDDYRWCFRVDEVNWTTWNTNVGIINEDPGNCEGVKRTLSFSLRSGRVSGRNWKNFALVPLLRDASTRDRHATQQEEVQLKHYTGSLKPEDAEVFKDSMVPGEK
T1 sequence (O35433 whole entry): as above

Row | IC50 [3] | IC50 [4] | SMILES | also measured
1 | 0.9 nM | 0.9 nM | C[C@@H]1CN(c2ncc(C(O)CO)cc2Cl)CCN1c1nc2c(-c3cc(F)c(F)c(F)c3)cc(C(F)(F)F)cc2[nH]1 (mixture of isomers) | ED50 [1]: 8.8 mg/kg; Activity [2]: Active; clearance [5]: 4.5 mL/min/kg; Vd [6]: 1.89 L/kg; half-life [7]: 5.6 h; Tmax [8]: 4 h; Cmax [9]: 617 ng/mL; bioavailability [10]: 17%
2 | 33 nM | 26 nM | Fc1cc(-c2cc(C(F)(F)F)cc3[nH]c(N4CCN(c5ncccc5C(F)(F)F)CC4)nc23)cc(F)c1F | 
3 | 430 nM | 1000 nM | NC(=O)c1cnc(N2CCN(c3nc4cc(C(F)(F)F)ccc4[nH]3)CC2)c(Cl)c1 | 
4 | 3910 nM | 8030 nM | FC(F)(F)c1ccc2[nH]c(N3CCN(c4ccncc4Cl)CC3)nc2c1 | 
5 | 123 nM | 194 nM | FC(F)(F)c1cccnc1N1CCN(c2nc3ccc(Br)cc3[nH]2)CC1 | 
6 | 1550 nM | 884 nM | FC(F)(F)c1cnc2nc(N3CCN(c4ncccc4C(F)(F)F)CC3)[nH]c2c1 | 
7 | 2060 nM | 406 nM | FC(F)(F)c1ccc2nc(N3CCN(c4ccccc4C(F)(F)F)CC3)[nH]c2c1 | 
8 | 7 nM | 6.7 nM | C[C@@H]1CN(c2ncc(CO)cc2Cl)CCN1c1nc2c(NCc3ccccc3)cc(C(F)(F)F)cc2[nH]1 | 
9 | > 40000 nM | 1270 nM | FC(F)(F)c1ccc2[nH]c(N3CCN(c4c(Cl)cccc4Cl)CC3)nc2c1 | 
10 | 2110 nM | > 40000 nM | FC(F)(F)c1ccc2[nH]c(N3CCN(c4ncncc4Cl)CC3)nc2c1 | 
11 | 2380 nM | 2850 nM | FC(F)(F)c1ccc2[nH]c(N3CCN(c4ccncc4C(F)(F)F)CC3)nc2c1 | 
